Laboratory results from article PMC9134407 (ACS Omega, 2022).

How the values were obtained:
[1] = Cell-Titer Blue cytotoxicity assay; assay type: cell-based; settings: human, HEK293T cells
[2] = molecular target: T1, human FXR (Homo sapiens, UniProt Q96RI1); experiment: cell-based luciferase reporter assay; settings: for inhibition at 10 µM: HEK-293T
T1 sequence (Q96RI1 1-486): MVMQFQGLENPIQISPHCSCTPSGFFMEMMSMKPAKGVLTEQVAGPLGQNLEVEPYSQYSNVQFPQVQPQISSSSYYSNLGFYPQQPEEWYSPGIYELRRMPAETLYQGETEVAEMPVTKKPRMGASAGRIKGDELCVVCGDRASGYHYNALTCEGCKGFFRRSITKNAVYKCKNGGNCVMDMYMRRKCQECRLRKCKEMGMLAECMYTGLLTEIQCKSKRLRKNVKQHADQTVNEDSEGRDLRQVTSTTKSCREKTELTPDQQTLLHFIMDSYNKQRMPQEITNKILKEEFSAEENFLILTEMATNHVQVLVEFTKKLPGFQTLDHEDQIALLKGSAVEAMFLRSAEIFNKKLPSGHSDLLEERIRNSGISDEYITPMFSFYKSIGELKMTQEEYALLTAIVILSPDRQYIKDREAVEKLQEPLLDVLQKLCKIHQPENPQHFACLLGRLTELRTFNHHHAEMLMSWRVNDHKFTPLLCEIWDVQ
How it was run: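 HEK293T cells transiently cotransfected with a human FXR expression vector and an SHP promoter luciferase reporter (SHP-luc). Transactivation was driven by GW4064 at 10 μM, with or without test compound. FXR-dependent reporter activity was read as luciferase signal.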

[3] = system: FXR; settings: read-out: IC50 FXR antagonist; cited from earlier work

| inhibition at 10 µM [2] [%] | IC50 [2] [µM] | SMILES | viability at 10 µM [1] [%] | viability [1] [%] | IC50 [3] [µM] |
| --- | --- | --- | --- | --- | --- |
| 54.7 ± 6.2 | – | CC(=O)O[C@@H]1CC[C@]2(C)C(=O)[C@H](C3CC[C@H]([C@H](C)CCCC(C)C)[C@@]3(C)CC(=O)O)CC[C@H]2C1 (stereo partly shown) [Compound 3a] | > 100 | – | – |
| 24.9 ± 2 | – | CC(=O)O[C@H]1CC[C@]2(C)C(=O)[C@H](C3CC[C@H]([C@H](C)CCCC(C)C)[C@@]3(C)CC(=O)O)CC[C@H]2C1 (stereo partly shown) [Compound 3b] | > 100 | – | – |
| 53.1 ± 4.9 | – | CC(C)CCC[C@@H](C)[C@H]1CCC([C@@H]2CC[C@H]3C[C@H](O)CC[C@]3(C)C2=O)[C@]1(C)CC(=O)O (stereo partly shown) [Compound 4a] | > 100 | – | – |
| 14.1 ± 4.1 | – | CC(C)CCC[C@@H](C)[C@H]1CCC([C@@H]2CC[C@H]3C[C@@H](O)CC[C@]3(C)C2=O)[C@]1(C)CC(=O)O (stereo partly shown) [Compound 4b] | > 100 | – | – |

The next lines start with the compound.

| SMILES | inhibition at 10 µM [2] [%] | IC50 [2] [µM] | viability at 10 µM [1] [%] | viability [1] [%] | IC50 [3] [µM] |
| --- | --- | --- | --- | --- | --- |
| CC(C)CCC[C@@H](C)[C@H]1CCC([C@@H]2CC[C@H]3C[C@H](O)CC[C@]3(C)C2=O)[C@]1(C)C/C=C/C(=O)O (stereo partly shown) [Compound 7] | 76.3 ± 1.9 | – | > 100 | – | – |
| CC(C)CCC[C@@H](C)[C@H]1CCC([C@@H]2CC[C@H]3C[C@H](O)CC[C@]3(C)C2=O)[C@]1(C)CCCC(=O)O (stereo partly shown) [Compound 8] | 85.8 ± 2.4 | 7.7 | > 100 | 41.1 | – |
| C[C@H](CCC(=O)NCC(=O)O)[C@H]1CC[C@H]2[C@@H]3[C@@H](O)C[C@@H]4C[C@H](O)CC[C@]4(C)[C@H]3CC[C@]12C [GUDCA, glycoursodeoxycholic acid] | – | – | – | – | 77.2 |
| C[C@H](CCC(=O)O)[C@H]1CC[C@H]2[C@@H]3[C@H](O)[C@H](O)[C@@H]4C[C@H](O)CC[C@]4(C)[C@H]3CC[C@]12C [HCA, hyocholic acid, reference compound] | – | 27.3 | – | > 100 | 70.1 |
| C[C@H](CCC(=O)NCCS(=O)(=O)O)[C@H]1CC[C@H]2[C@@H]3[C@@H](O)C[C@@H]4C[C@H](O)CC[C@]4(C)[C@H]3CC[C@]12C [TUDCA, tauroursodeoxycholic acid] | – | – | – | – | 75.1 |
